ChEMBL document CHEMBL1764953, “Discovery of orally active carboxylic acid derivatives of 2-phenyl-5-trifluoromethyloxazole-4-carboxamide as potent diacylglycerol acyltransferase-1 inhibitors for the potential treatment of obesity and diabetes” (J Med Chem, 2011)

Assays:
Rattus norvegicus [1] = assay: Antiobesity activity in diet-induced obese rat assessed as decrease in food intake at 3 mg/kg, po administered once daily for 3 weeks; format: functional; design: scale not given: the % may be the effect or the level left
Procedure, shortened: (§1)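 Male DIO rats, 19 weeks old, on high fat diet for 12 weeks, dosed po once daily with Klucel (hydroxypropyl cellulose) suspension for 22 days; 10 rats per group. Body weight followed throughout; daily food intake recorded on days 1–3, 8, 9, 15 and 16, values averaged per group.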

[2] = Cmax in diet-induced obese rat at 3 mg/kg, po administered once daily for 3 weeks; format: ADME, organism-based; design: dose 3 mg/kg, route oral; conditions: in vivo
[3] = Cmax in diet-induced obese rat at 0.3 mg/kg, po administered once daily for 3 weeks; format: ADME, organism-based; design: dose 0.3 mg/kg, route oral; conditions: in vivo
Rattus norvegicus [4] = assay: Antiobesity activity in diet-induced obese rat assessed as reduction in body weight gain at 3 mg/kg, po administered once daily for 3 weeks; format: functional; design: scale not given: the % may be the effect or the level left; procedure, shortened: as §1
Rattus norvegicus [5] = assay: Antiobesity activity in diet-induced obese rat assessed as reduction in plasma triglyceride levels at 3 mg/kg, po qd after 4 hrs challenged with corn oil relative to vehicle treated control; format: functional; design: scale not given: the % may be the effect or the level left
Procedure, shortened: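 Male DIO rats given 3 mg/kg po once daily for 1 week, with body weight gain followed. At study end, rats were fasted 4 h and challenged with corn oil 5 mL/kg; plasma triglycerides were measured 4 h later and compared with the vehicle group.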

[6] = Oral bioavailability in Hanover Wistar rat at 10 mg/kg; format: ADME, organism-based; conditions: in vivo
Procedure, shortened: (§2)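 Hanover Wistar rats (n = 3) with jugular/femoral cannulae, oral gavage of a 2 mg/mL suspension in 2% Klucel LF with 0.1% Tween 80; femoral-vein sampling, EDTA plasma, acetonitrile precipitation, LC-MS/MS (5.0–5000 ng/mL), noncompartmental analysis; F relative to 5 mg/kg iv; mean of n = 3.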

[7] = Tmax in Hanover Wistar rat at 10 mg/kg, po; format: ADME, organism-based; design: dose 10 mg/kg, route oral; conditions: in vivo
Procedure, shortened: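 Oral gavage to rats (jugular/femoral vein-cannulated, femoral vein blood sampling) or beagle dogs, n = 3, as a 2 mg/mL suspension in 2% Klucel LF with 0.1% Tween 80 in water. Plasma extracted by acetonitrile protein precipitation and quantified by LC-MS/MS (linear 5.0–5000 ng/mL). Noncompartmental analysis; mean of 3.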

[8] = Cmax in Hanover Wistar rat at 10 mg/kg, po by LC-MS/MS; format: ADME, organism-based; design: dose 10 mg/kg, route oral; conditions: in vivo; procedure, shortened: as §2
[9] = Extrapolated AUC in Beagle dog at 10 mg/kg, po; format: ADME, organism-based, Canis lupus familiaris; design: dose 10 mg/kg, route oral; conditions: in vivo
Procedure, shortened: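 Plasma extracted by acetonitrile precipitation and quantified by LC-MS/MS (5.0–5000 ng/mL); noncompartmental PK; bioavailability relative to 5 mg/kg iv; mean of n = 3.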

[10] = Half life in Hanover Wistar rat at 5 mg/kg, iv; format: ADME, organism-based; design: dose 5 mg/kg, route intravenous; conditions: in vivo
Procedure, shortened: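 Hanover Wistar rats (n = 3) cannulated in jugular and femoral veins, dosed iv 5 mg/kg via jugular vein as a solution in 2% DMA, 15% PEG400, 77% of 28% HPβCD in pH 7 PBS. Femoral-vein blood, EDTA plasma, acetonitrile precipitation, LC-MS/MS, noncompartmental analysis; mean of n = 3.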

Cytochrome P450 2C9 = Cytochrome P450 2C9 (Homo sapiens, UniProt P11712); assay: Inhibition of CYP2C9; format: ADME
Chain of Cytochrome P450 2C9 (P11712 whole entry): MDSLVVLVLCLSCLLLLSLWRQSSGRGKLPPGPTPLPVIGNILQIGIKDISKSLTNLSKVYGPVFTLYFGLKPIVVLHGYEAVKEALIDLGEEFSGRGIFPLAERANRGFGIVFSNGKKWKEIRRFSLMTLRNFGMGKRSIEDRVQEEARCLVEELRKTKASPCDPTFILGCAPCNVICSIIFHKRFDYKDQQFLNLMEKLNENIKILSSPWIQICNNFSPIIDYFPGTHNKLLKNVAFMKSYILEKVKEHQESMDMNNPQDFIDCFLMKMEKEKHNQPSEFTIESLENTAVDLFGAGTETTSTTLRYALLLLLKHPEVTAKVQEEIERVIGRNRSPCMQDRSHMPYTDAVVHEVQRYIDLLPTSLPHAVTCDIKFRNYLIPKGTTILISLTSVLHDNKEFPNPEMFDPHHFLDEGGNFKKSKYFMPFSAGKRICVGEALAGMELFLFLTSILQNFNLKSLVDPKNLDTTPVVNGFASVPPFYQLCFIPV

[11] = Lipophilicity, log D of the compound; format: physicochemical; conditions: octanol/water
[12] = Association constant pKa of the compound; format: physicochemical
[13] = target: T1, Diacylglycerol O-acyltransferase 2 (Homo sapiens, UniProt Q96PD7); assay: Inhibition of human DGAT2 expressed in baculovirus infected Sf9 cells using palmitoyl-1-14C-coenzyme A by TLC assay
T1 sequence (Q96PD7 whole entry): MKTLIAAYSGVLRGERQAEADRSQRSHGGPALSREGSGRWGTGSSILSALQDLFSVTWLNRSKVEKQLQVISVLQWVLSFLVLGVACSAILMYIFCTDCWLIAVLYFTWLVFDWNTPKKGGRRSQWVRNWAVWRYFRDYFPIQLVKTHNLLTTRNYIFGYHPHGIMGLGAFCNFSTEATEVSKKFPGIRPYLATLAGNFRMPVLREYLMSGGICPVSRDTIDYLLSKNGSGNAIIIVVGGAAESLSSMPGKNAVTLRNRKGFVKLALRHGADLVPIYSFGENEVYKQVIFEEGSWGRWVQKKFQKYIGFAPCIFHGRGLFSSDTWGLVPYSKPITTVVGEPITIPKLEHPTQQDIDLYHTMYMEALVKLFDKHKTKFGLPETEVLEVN
Procedure, shortened: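 DGAT-2 membranes from baculovirus-infected Sf9 cells, diluted to 0.313 mg/mL in 50 mM Tris pH 7.5, 20 mM MgCl2, 0.25 M sucrose. Preincubated 15 min on ice with compound (0–600 μM solutions in 20% DMSO), then DAG and 8.3 μM [14C]palmitoyl-CoA solutions added; 5 min at 37 °C. Lipids extracted with chloroform/methanol, resolved by TLC, phosphoimager read-out.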

[14] = target: T2, Diacylglycerol O-acyltransferase 1 (Homo sapiens, UniProt O75907); assay: Inhibition of human DGAT1 expressed in baculovirus infected insect cells after 1 hr using palmitoyl-1-14C-coenzyme A by phospholipid flashplate assay
T2 sequence (O75907 whole entry): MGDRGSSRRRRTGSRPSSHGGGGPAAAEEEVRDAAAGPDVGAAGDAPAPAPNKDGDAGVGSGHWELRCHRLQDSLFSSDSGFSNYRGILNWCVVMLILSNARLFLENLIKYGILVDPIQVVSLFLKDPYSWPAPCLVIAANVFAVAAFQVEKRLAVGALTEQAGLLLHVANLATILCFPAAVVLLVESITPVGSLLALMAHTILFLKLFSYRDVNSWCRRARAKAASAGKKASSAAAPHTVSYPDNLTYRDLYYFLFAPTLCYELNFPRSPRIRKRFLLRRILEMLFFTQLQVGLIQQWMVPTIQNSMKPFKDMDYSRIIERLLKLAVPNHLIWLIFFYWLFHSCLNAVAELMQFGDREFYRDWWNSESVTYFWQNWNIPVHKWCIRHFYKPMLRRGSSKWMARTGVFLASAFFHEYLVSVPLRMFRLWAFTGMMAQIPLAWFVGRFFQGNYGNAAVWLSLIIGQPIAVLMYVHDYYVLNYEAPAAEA

[15] = target: T2, Diacylglycerol O-acyltransferase 1; assay: Inhibition of human DGAT1 expressed in CHO-K1 cells after 1 hr using 14C palmitic acid

What does the source list for `O=C(Nc1ccc(C2CCN(C(=O)[C@H]3CC[C@H](C(=O)O)CC3)CC2)cc1)c1nc(-c2ccccc2)oc1C(F)(F)F`?
Activity (Rattus norvegicus [1]): 27%; Cmax [2]: 15.1 µM; Cmax [3]: 2 µM; Activity (Rattus norvegicus [4]): 8%; Activity (Rattus norvegicus [5]): 85%; bioavailability [6]: 73%; Tmax [7]: 12 h; Cmax [8]: 34.8 µM; AUC [9]: 77.9 µM·h; half-life [10]: 8.6 h; IC50 (Cytochrome P450 2C9): > 50000 nM; logD [11]: 2.34; pKa [12]: 5.78; IC50 [13]: > 100000 nM; IC50 [14]: 57 nM; EC50 [15]: 493 nM
